Compound activity: PubChem BioAssay, several laboratories
Arr AP2 block: blocks beta-arrestin peptide binding to AP2 adaptin. FITC-arrestin peptide / GST-AP2 beads, flow cytometry; AP2 beta2 appendage carries R879A mutation. 340,000 compounds, 0.31% hits. inhibition, % at 10 µM;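 active means inhibition above a set limit, near 3 SD of compounds lacking own fluorescence, cut at about 54% in these data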;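 further: plate controls were DMSO wells for no effect and 5 µM unlabelled arrestin peptide for full effect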
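Assay system: GST-AP2 R879A bound to glutathione beads, E. coli-expressed; Medium: PBS with 0.05% Tween 20 and 0.1% BSA; Also added: fluorescein-tagged arrestin peptide at 50 nM final; Timing: 12 min plus 1 h, RT; Measured by: flow cytometry, FL1 (488/535 nm); Evaluation: percent drop in bead-associated FITC signal.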
Neddylation inh: blocks human cullin neddylation. P61081+Q13564. TR-FRET cullin neddylation, biochemical. inhibition, % at 25 µM. 360,000 compounds, 0.58% hits. AID 651699; in the data active means inhibition above about 36%
Efflux pump inh: blocks antifungal efflux pumps in multiplex yeast assay; 330,000 compounds, 0.44% hits; inhibition, % at 10 µM; S. cerevisiae Candida pump triplex, Nile Red efflux;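 active means plate passing quality check with inhibition over a set limit, or well fluorescence over plate mean plus 4 SD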;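 further: Nile Red retained in pooled yeast measured as flow cytometry median fluorescence; 0% = buffer negative control and 100% = Enniatin B positive control; higher means more Nile Red kept so more efflux inhibition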
DSG3 Ab inh: inhibitors of pemphigus antibody binding to human desmoglein-3. binding (percent of control), % at 10 µM. 310,000 compounds, 0.48% hits. P32926. DSG3-coupled beads, scFv-anti-DSG3-GFP binding, flow cytometry; hits give low values;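 active means binding more than 3 SD below its plate's average and above zero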;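 further: hits lower antibody fragment binding to DSG3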
Target sequence (P32926 whole entry, looked up, the tested form may be a part): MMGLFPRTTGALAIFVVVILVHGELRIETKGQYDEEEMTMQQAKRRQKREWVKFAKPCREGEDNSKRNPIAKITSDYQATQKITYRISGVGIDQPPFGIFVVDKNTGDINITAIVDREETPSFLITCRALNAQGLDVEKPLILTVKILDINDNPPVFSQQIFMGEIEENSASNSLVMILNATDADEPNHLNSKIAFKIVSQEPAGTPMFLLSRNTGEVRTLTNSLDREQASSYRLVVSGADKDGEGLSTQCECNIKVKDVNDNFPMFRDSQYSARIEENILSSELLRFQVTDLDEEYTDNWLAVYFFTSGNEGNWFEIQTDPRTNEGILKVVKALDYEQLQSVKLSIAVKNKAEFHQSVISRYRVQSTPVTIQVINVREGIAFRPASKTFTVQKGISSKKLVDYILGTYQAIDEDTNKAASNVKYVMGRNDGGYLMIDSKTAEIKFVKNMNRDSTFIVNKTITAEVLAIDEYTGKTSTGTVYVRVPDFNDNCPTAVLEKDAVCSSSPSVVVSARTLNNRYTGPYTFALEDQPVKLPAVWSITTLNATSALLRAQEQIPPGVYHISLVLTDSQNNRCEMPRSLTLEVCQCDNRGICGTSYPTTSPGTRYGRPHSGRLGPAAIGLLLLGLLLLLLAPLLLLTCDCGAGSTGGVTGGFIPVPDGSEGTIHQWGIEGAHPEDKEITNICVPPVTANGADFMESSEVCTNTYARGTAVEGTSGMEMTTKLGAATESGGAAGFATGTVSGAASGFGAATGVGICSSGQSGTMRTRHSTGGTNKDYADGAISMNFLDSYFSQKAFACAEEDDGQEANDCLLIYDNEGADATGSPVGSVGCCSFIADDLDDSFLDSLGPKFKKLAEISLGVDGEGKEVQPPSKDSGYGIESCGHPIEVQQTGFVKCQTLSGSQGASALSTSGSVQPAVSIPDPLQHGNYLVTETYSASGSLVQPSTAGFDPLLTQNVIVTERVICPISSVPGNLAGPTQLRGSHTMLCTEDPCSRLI
* = called active by the depositor; x = no result given; ! = not confirmed by another sample. Sampled rows, rich in hits. Any-hit rate of the full collection: about 1.7%.

SMILES	Arr AP2 block	Neddylation inh	Efflux pump inh	DSG3 Ab inh
Oc1ccc(Br)cc1CNc1cnc2ccccc2c1	8.3	34.8	0.0	115.0
C=CCOC(=O)COc1ccc2c(C)c(C)c(=O)oc2c1C	-2.3	40.6*	-0.1	102.9
Cc1sc(NC(=O)c2ccco2)c(CN2CCN(c3ccccn3)CC2)c1C	1.9	45.1*	0.1	99.8
CCOC(=O)N1CCC(n2c(SCC(=O)c3ccccc3)nc3ccsc3c2=O)CC1	3.1	-40.2	0.2	84.6*
COc1ccc(NC(=O)CN(C)C(=O)CCNC(=O)c2ccccc2OC)cc1	20.3	7.6	0.1	101.8
C=CC(=O)Nc1cccc(Oc2ccnc3[nH]ccc23)c1	-5.2	38.0*	x	108.4
CCc1ccc(CN(C)C(=O)C2CCC(=O)N(Cc3ccccn3)C2)cc1 (centres undefined)	20.5	-2.9	0.3	106.1
Cc1noc(C)c1CSc1ncnc2sc3c(c12)CCCCC3	6.1	-66.0	-0.2	103.6
Cc1c(-c2ccc(Cl)cc2)oc(=O)c2c(N)n(-c3ccccc3)nc12	-1.8	-82.8	-0.1	-17.0*
Cc1nnc(C)c2c(C)n(C(C)c3ccccc3)c(C)c12 (centres undefined)	-7.6	9.8	0.1	110.3
COC(=O)C1=C(C)NC2=C(C(=O)CC(C)(C)C2)C1c1cnn(C)c1C (centres undefined)	11.3	40.3*	0.0	99.5
COc1ccc(C(=O)NCCNc2nc3c(C)cccc3cc2C#N)cc1OC	18.5	39.2*	-0.1	122.9
Nc1ncccc1C(=O)OCC(=O)N1CCN(S(=O)(=O)c2ccc(Cl)cc2)CC1	0.7	61.7*	0.0	98.9
CCCC(C)NC(=O)c1ccc(F)cc1 (centres undefined)	1.9	6.2	0.1	27.4*
NC(CSC1(c2ccc(F)cc2)c2ccccc2-c2ccccc21)C(=O)O (centres undefined)	x	-15.1	x	95.4
CN(C)S(=O)(=O)c1cccc(NC(=O)COC(=O)c2cc3ccccc3oc2=O)c1	1.6	-4.7	-0.1	71.2*
COC(=O)C1=C(C)N=C2SC(C#N)=C(N)N2C1c1cc(OC)c(OC)c(OC)c1 (centres undefined)	2.2	31.3	0.0	100.3
O=C(Nc1ccc(Nc2ccncc2)cc1)c1ccc(Nc2ccnc3ccc([N+](=O)[O-])cc23)cc1	9.3	32.6	x	59.9*
CCOc1ccccc1CNC(CC)CO (centres undefined)	8.9	4.7	-0.1	103.8
Cc1nc2ccccc2c(=O)n1/N=C/c1ccc(OC(F)F)cc1	28.6	-5.9	0.1	103.2
COc1ccc(-c2cc3ccc(O)cc3oc2=O)cc1OC	5.0	37.8	-0.1	100.9
COc1ccc(NC(=O)N(C)C[C@H]2Oc3c(NC(=O)Nc4ccccc4)cccc3C(=O)N([C@H](C)CO)C[C@@H]2C)cc1	6.0	-0.2	-0.4	111.5
Cc1ccn2c(=O)nc(SCC(=O)N3CCN(c4ccccc4)CC3)nc2c1	-13.5	2.9	-0.1	102.0
COCC1CCN(C(=O)c2cc(COc3cccc4cnccc34)on2)CC1	-4.2	55.3*	0.1	98.7
CC(=O)Nc1ccc(S(=O)(=O)NCc2ccc3c(c2)cc(C)n3C)cc1	5.3	-85.6	0.0	79.6*
SMILES	Arr AP2 block	Neddylation inh	Efflux pump inh	DSG3 Ab inh
COc1cccc(-c2nc3nc(C)cc(C)n3c2Nc2ccc3c(c2)OCCO3)c1	x	29.6	x	x
Cc1[nH]c2ccccc2c1/C=N/NC(=O)c1cccc(Br)c1	-13.0	37.2	-0.3	187.7
O=C(NCCO)c1c(O)c2cccc3c2n(c1=O)CC3	5.2	19.4	0.0	109.8
O=C(C1CCCN(Cc2ccccc2[N+](=O)[O-])C1)N1CCCCC1 (centres undefined)	8.1	-11.5	-0.1	107.2
Cc1ccc(S(=O)(=O)N(C)C)cc1NC(=O)C1CCCCC1	17.8	0.2	-0.1	63.0*
CCC1Oc2ccccc2C(=O)N(CC(=O)c2ccc3c(c2)OCCO3)C1=O (centres undefined)	27.0	-13.8	0.0	x
O=C(c1cnn2c(C(F)(F)F)cc(-c3cccs3)nc12)N1CCCC1	3.4	44.4*	0.1	94.6
CCNC(=S)N(CCN(C)C)Cc1cc2cc3c(cc2[nH]c1=O)OCO3	3.2	53.4*	0.2	102.2
CCOC(=O)c1cc(CC)sc1NC(=O)c1ccc(N2C(=O)CCC2=O)cc1	26.1	-1.2	-0.1	78.7*
Cc1cc2cc(CNC(=O)CCC(=O)O)ccc2n1C	9.0	5.5	0.0	99.2
CC1OC(COCc2ccccc2)Cc2[nH][nH]c(=O)c21 (centres undefined)	x	-1.5	x	x
CCOCCCNC(=O)CCCC1=NS(=O)(=O)c2ccccc2N1	38.2	9.1	-0.3	93.3
CCC(=O)c1cc2c(C)cc(=O)oc2c(C)c1O	-6.3	-65.3	0.0	51.2*
CSc1cccc2sc(NC(=O)C3=COCCO3)nc12	0.7	51.9*	-0.1	96.7
Cc1nn(C)cc1C(C(=O)NC1CCCCC1)N(Cc1ccc(F)cc1)C(=O)c1cnccn1 (centres undefined)	-7.1	-6.1	0.0	53.7*
Nc1cccc(-c2nc3cc(S(=O)(=O)c4ccc5oc(-c6cccc(N)c6)nc5c4)ccc3o2)c1	-2.8	x	0.1	77.4*
N#C/C(=C/c1ccc(O)c(O)c1)c1nc2ccccc2[nH]1	-18.0	-129.7	2.0*	96.1
CCCCn1c(N)c(-c2nc3ccccc3s2)c2c([N+](=O)[O-])nn(C)c(=O)c21	0.4	-9.5	-0.9	84.5*
Cc1c(C2Nc3ccccc3NC3=C2C(=O)CC(C)(C)C3)cnn1C (centres undefined)	16.8	-17.5	-0.1	95.0
CSc1cnc2c(=O)n(C)c(=O)[nH]c2n1	0.5	47.9*	-0.1	88.0
O=S1(=O)NC[C@]23C[C@H](c4ccc(F)cc4)[C@@H](C[C@@H]21)O3	-0.2	-4.5	-0.1	105.8
C=C(Br)CN1[C@@H](Cc2ccccc2)[C@H](O)[C@@]23C=C[C@@H](C[C@@H]2S1(=O)=O)O3	7.9	-14.6	-0.4	85.5*
NS(=O)(=O)c1ccc(NC(=O)COc2ccc(C(=O)c3ccc(F)cc3)cc2)cc1	12.0	-307.2	-0.2	54.0*
O=C(Nc1ccc(N2CCCC2)cc1)c1cc(Cl)ccc1Cl	-3.2	4.3	-0.1	70.9*
CCOc1ccc(-n2nc3ccc(NC(=O)c4ccc5c(c4)OCCO5)cc3n2)cc1	-4.7	x	0.5	5.0*
SMILES	Arr AP2 block	Neddylation inh	Efflux pump inh	DSG3 Ab inh
CCc1nnc(NC(=O)C2CCN(c3ncnc4sc(C)c(C)c34)CC2)s1	23.1	-93.5	-0.1	x
O=C(O)c1cc(S(=O)(=O)N2CCCCC2)sc1Cl	3.7	3.2	0.2	83.6
CC(=O)N(CCN(C(C)=O)c1ccccc1)c1ccccc1	-4.5	5.0	0.2	104.0
Cc1nc2sc3c(c2c(=O)n1NC(=O)CCBr)CCCC3	61.8*	-0.1	0.0	95.3
C[C@H]1C[C@H]2[C@@H]3CCC4=CC(=O)C=C[C@]4(C)[C@@]3(F)[C@@H](O)C[C@]2(C)[C@@]1(O)C(=O)CO	12.9	0.2	-0.1	95.0
Cc1ccc(S(=O)(=O)/N=C2/C=C(Sc3ncn[nH]3)C(=O)c3ccccc32)cc1	43.4	-24.8	-0.2	94.0*
CN(Cc1cccc(F)c1)C(=O)c1ccc(S(=O)(=O)N2CCCCCC2)cc1	18.4	8.0	0.0	x
CCCCS(=O)CC(CS(=O)CCCC)OC(=O)c1ccc(C)cc1 (centres undefined)	12.5	2.4	0.1	45.4*
